Laboratory results from ChEMBL document CHEMBL1158857, “New steroidal alkaloids from Buxus longifolia” (1997).

Tests used:
Pseudomonas aeruginosa [1] = assay: Antibacterial activity against Pseudomonas aeruginosa at 100 ug/100 uL after 24 hrs by tube broth dilution method; assay type: functional
Escherichia coli [2] = assay: Antibacterial activity against Escherichia coli at 200 ug/100 uL after 24 hrs by tube broth dilution method; assay type: functional
Pseudomonas aeruginosa [3] = assay: Antibacterial activity against Pseudomonas aeruginosa assessed per 100 uL of nutrient broth after 24 hrs by tube broth dilution method; assay type: functional
How it was run: (§1)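 Tube broth dilution in nutrient broth. Sensitive bacterial culture (0.1 mL of 10^4-10^6 cells/mL) added to tubes holding 1 mL test sample at different concentrations plus 1 mL nutrient broth. Incubated 24 h at 37 °C, then growth inhibition scored visually. Ampicillin run the same way as reference. Minimum inhibitory concentration taken from the dilution series.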

Shigella flexneri [4] = assay: Antibacterial activity against Shigella flexneri at 200 ug/100 uL after 24 hrs by tube broth dilution method; assay type: functional
Pseudomonas aeruginosa [5] = assay: Antibacterial activity against Pseudomonas aeruginosa at 200 ug/100 uL after 24 hrs by tube broth dilution method; assay type: functional
Shigella flexneri [6] = assay: Antibacterial activity against Shigella flexneri at 100 ug/100 uL after 24 hrs by tube broth dilution method; assay type: functional
Salmonella typhi [7] = assay: (§2) Antibacterial activity against Salmonella typhi assessed per 100 uL of nutrient broth after 24 hrs by tube broth dilution method; assay type: functional, Salmonella enterica subsp. enterica serovar Typhi
How it was run: (§3)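 Tube broth dilution in nutrient broth against sensitive Salmonella typhi: 0.1 mL culture (10^4-10^6 cells/mL) was added to tubes holding 1 mL of test sample at different concentrations plus 1 mL nutrient broth. Tubes were incubated 24 h at 37 °C, growth inhibition was observed, and MIC was recorded. Ampicillin was run the same way as the standard.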

Salmonella typhi [8] = assay: as §2; assay type: functional, Salmonella enterica subsp. enterica serovar Typhi; how it was run: as §3; remark: listed apart in the source
Escherichia coli [9] = assay: Antibacterial activity against Escherichia coli at 100 ug/100 uL after 24 hrs by tube broth dilution method; assay type: functional
Escherichia coli [10] = assay: Antibacterial activity against Escherichia coli assessed per 100 uL of nutrient broth after 24 hrs by tube broth dilution method; assay type: functional; how it was run: as §1
Salmonella typhi [11] = assay: Antibacterial activity against Salmonella typhi at 200 ug/100 uL after 24 hrs by tube broth dilution method; assay type: functional, Salmonella enterica subsp. enterica serovar Typhi; parameters: unit not given here
Salmonella typhi [12] = assay: Antibacterial activity against Salmonella typhi at 100 ug/100 uL after 24 hrs by tube broth dilution method; assay type: functional, Salmonella enterica subsp. enterica serovar Typhi; parameters: unit not given here

| SMILES | inhibition zone (IZ) (Pseudomonas aeruginosa [1]) | inhibition zone (IZ) (Escherichia coli [2]) | MIC (Pseudomonas aeruginosa [3]) | inhibition zone (IZ) (Shigella flexneri [4]) | inhibition zone (IZ) (Pseudomonas aeruginosa [5]) | inhibition zone (IZ) (Shigella flexneri [6]) | MIC (Salmonella typhi [7]) | MIC (Salmonella typhi [8]) | inhibition zone (IZ) (Escherichia coli [9]) | MIC (Escherichia coli [10]) | inhibition zone (IZ) (Salmonella typhi [11]) | inhibition zone (IZ) (Salmonella typhi [12]) |
| --- | --- | --- | --- | --- | --- | --- | --- | --- | --- | --- | --- | --- |
| CC1(C)S[C@@H]2[C@H](NC(=O)[C@H](N)c3ccccc3)C(=O)N2[C@H]1C(=O)O [AMPICILLIN] | 11 mm | 12 mm | 40 µg | 11 mm | 11 mm | 11 mm | 30 µg | 30 µg | 11 mm | – | – | – |
| C=C1[C@@H](N(C)C(C)=O)CC[C@]23C[C@]24CC[C@]2(C)[C@@H]([C@H](C)NC)CC[C@@]2(C)[C@@H]4CC[C@@H]13 [CYCLOBUXAMIDINE] | – | 6 mm | – | – | – | – | – | 150 µg | – | 200 µg | 6 | 6 |
| CC(=O)O[C@@H]1C[C@@]2(C)[C@@H]3C[C@@H]4OC[C@]5(C)[C@@H](NC(=O)c6ccccc6)CCC(=CC3=CC[C@]2(C)[C@H]1[C@H](C)N(C)C)[C@@H]45 [CYCLOBUXEINE F] | 6 mm | – | 10 µg | 7 mm | 8 mm | 7 mm | 100 µg | 100 µg | – | – | 8 | 7 |
| CN[C@@H](C)[C@H]1[C@H](O)C[C@@]2(C)[C@@H]3CC[C@H]4C(C)(C)[C@@H](N(C)C)C=C[C@@]45C[C@@]35CC[C@]12C [BUXASAMARINE] | 7 mm | – | 50 µg | 7 mm | 9 mm | – | 150 µg | 100 µg | – | – | 8 | 6 |
